Measurements reported in ChEMBL document CHEMBL1166011, “A bastadin with potent and selective delta-opioid receptor binding affinity from the Australian sponge Ianthella flabelliformis” (J Nat Prod, 2010).
The source made the active and inactive calls. The rule behind the calls is not given here.

How the values were obtained:
[1] = species on record: Cavia porcellus; assay: Displacement of [3H]DAMGO from mu opioid receptor in guinea pig forebrain at 100 uM by beta plate scintillation counting
Procedure, shortened: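 Guinea pig forebrain membranes (pooled, homogenized in 50 mM Tris·HCl pH 7.4, preincubated 37 °C 45 min to strip endogenous ligands, washed). 1 nM [3H]DAMGO, 315 µg protein, nonspecific binding with 10 µM naloxone; 90 min rt. Compound at 100 µM in 2% final DMSO. Filtration onto glass fiber B mats. % activity = 100 − % control, specific binding.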

[2] = species on record: Cavia porcellus; assay: Displacement of [3H]DPDPE from delta opioid receptor in guinea pig forebrain at 100 uM by beta plate scintillation counting
Procedure, shortened: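 Pooled guinea pig forebrain membranes, Tris·HCl pH 7.4 prep with 37 °C 45 min preincubation to remove endogenous ligands. 1 nM [3H]DPDPE, 315 µg membrane protein, 10 µM naloxone defines nonspecific binding; 90 min rt. Single 100 µM screen, 2% final DMSO. Glass fiber B filtration, scintillation counting. % activity = 100 − % control.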

[3] = species on record: Cavia porcellus; assay: Displacement of [3H]U69593 from kappa opioid receptor in guinea pig cerebellum at 100 uM by beta plate scintillation counting; type: tissue-based
Procedure, shortened: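 Pooled guinea pig cerebellum membranes (Tris·HCl pH 7.4, endogenous ligands removed at 37 °C 45 min). 1 nM [3H]U69593, 190 µg protein, 10 µM naloxone for nonspecific binding; 90 min rt. Tested up to 100 µM, 2% final DMSO. Filtration onto glass fiber B mats presoaked in 0.01% polyethylenimine; % activity from specific binding.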

[4] = Displacement of [3H]DPDPE from delta opioid receptor in guinea pig forebrain by beta plate scintillation counting; parameters: species or system Cavia porcellus
Procedure, shortened: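 Delta binding on pooled guinea pig forebrain membranes with 1 nM [3H]DPDPE, 315 µg protein, 10 µM naloxone for nonspecific binding; 90 min rt, filtration onto glass fiber B mats. Concentration-response over 11 treatment levels, 2% final DMSO. IC50 and Ki from nonlinear least-squares fitting, model testing by ANOVA.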

[5] = species on record: Cavia porcellus; assay: Selectivity for guinea pig delta opioid receptor over guinea pig mu opioid receptor
[6] = species on record: Cavia porcellus; assay: Selectivity for guinea pig delta opioid receptor over guinea pig kappa opioid receptor
[7] = Displacement of [3H]U69593 from kappa opioid receptor in guinea pig cerebellum by beta plate scintillation counting
[8] = Displacement of [3H]DAMGO from mu opioid receptor in guinea pig forebrain by beta plate scintillation counting

| Structure (SMILES) | inhibition [1] | inhibition [2] [%] | Activity [3] | IC50 [4] [nM] | Ki [4] [nM] | Selectivity ratio [5] | Selectivity ratio [6] | Ki [7] [nM] | Ki [8] [nM] |
| --- | --- | --- | --- | --- | --- | --- | --- | --- | --- |
| O=C1N/C=C/c2ccc(c(Br)c2)Oc2cc(ccc2OS(=O)(=O)O)CCNC(=O)/C(=N/O)C(O)c2cc(Br)c(c(Br)c2)Oc2cc(cc(Br)c2O)C/C1=N\O (stereo not given) | 39% | 86 | inactive | – | – | – | – | – | – |
| O=C1N/C=C/c2ccc(c(Br)c2)Oc2cc(ccc2OS(=O)(=O)O)CCNC(=O)/C(=N/O)Cc2cc(Br)c(c(Br)c2)Oc2cc(cc(Br)c2O)C/C1=N\O | 57% | 87 | inactive | – | – | – | – | – | – |
| O=C1NCC(O)c2ccc(c(Br)c2)Oc2cc(ccc2O)CCNC(=O)/C(=N/O)C(O)c2cc(Br)c(c(Br)c2)Oc2cc(cc(Br)c2OS(=O)(=O)O)C/C1=N\O (stereo not given) [BASTADIN 26] | inactive | – | inactive | 206 | 100 | > 1000 | > 1000 | – | – |
| C=CCN1CC[C@]23c4c5ccc(O)c4O[C@H]2C(=O)CC[C@@]3(O)[C@H]1C5 [NALOXONE] | – | – | – | – | 30 | – | – | 2.6 | 3.9 |
